The test system of data set [1] is K562 cells. Briefly: LDH leakage assay. In kind it is cell-based, human. The conditions noted are these: 10 μM peptide, 24 h, serum-free medium. An outline of the steps: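 K562 cells were seeded in 96-well plates for 24 h, then incubated 24 h with peptide in serum-free medium using a kit. Plates were spun at 400g for 5 min. Supernatant was mixed with LDH detection solution and shaken 30 min at room temperature, then read at 490 nm. Untreated wells = no leakage; LDH-releasing reagent = 100% leakage.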
For orientation: LDH leaks from cells whose membrane has failed.

Data set [2] concerns cancer cells and murine fibroblasts. The conditions noted are these: read-out: antiproliferative activity IC50 values; against cancer cells and murine fibroblasts; cited from earlier work.
Data set [3] relates to MCF-7 cells. Briefly: Cell viability, CCK-8 method. It counts as cell-based, human. The following applies: 10 μM peptide, 24 h, CCK8. The method in brief: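 MCF-7 cells (MEM, 10% FBS, 37 °C, 5% CO2) were seeded at 5×10^3 cells/well in 96-well plates. After 24 h, the medium was removed and replaced with MEM containing peptide. After 24 h at 37 °C, viability was read by CCK-8.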
(Tetrazolium dyes change colour on reduction, which living cells bring about.)

In data set [4] the test system is K562 cells. Nature of the data set: Cell viability, CCK-8 method. It counts as cell-based, human. The conditions noted are these: 10 μM peptide, 24 h, CCK8. An outline of the steps:
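K562 cells (IMDM, 10% FBS, 37 °C, 5% CO2) were seeded at 5×10^3 cells/well in 96-well plates. After 24 h, IMDM containing peptide was added without removing the medium. After 24 h at 37 °C, viability was read by CCK-8.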

A short description of data set [5]: Serum stability assay. In kind it is in vitro ADME. The conditions noted are these: peptide solution (10 mM), 37 °C, supernatant analysed by RP-HPLC.

Residues, ends and D or L forms follow the SMILES beside them. No end group written: not given here.

As for “FIGTLIPLALGALTKLFK-NH2 [F1, Figainin 1, reference compound]”, the “LDH leakage (cell membrane destruction)” value in data set [1] is on record as “destroyed cell membranes”. Moreover, in data set [2], the half-maximal inhibitory concentration (IC50) (in general, the midpoint of a concentration-inhibition curve) was 10.5 to 13.7 µM.
On to `CCCCCCCCCC(=O)N[C@@H](Cc1ccccc1)C(=O)N[C@H](C(=O)NCC(=O)N[C@H](C(=O)N[C@@H](CC(C)C)C(=O)N[C@H](C(=O)N1CCC[C@H]1C(=O)N[C@@H](CC(C)C)C(=O)N[C@@H](C)C(=O)N[C@@H](CC(C)C)C(=O)NCC(=O)N[C@@H](C)C(=O)N[C@@H](CC(C)C)C(=O)N[C@H](C(=O)N[C@@H](CCCCN)C(=O)N[C@@H](CC(C)C)C(=O)N[C@@H](Cc1ccccc1)C(=O)N[C@@H](CCCCN)C(N)=O)[C@@H](C)O)[C@@H](C)CC)[C@@H](C)O)[C@@H](C)CC` [A-10] (HELM PEPTIDE1{[CCCCCCCCCC(=O)[*:2]].F.I.G.T.L.I.P.L.A.L.G.A.L.T.K.L.F.K.[am]}$$$$V2.0), for which, in data set [3], the “anticancer activity in the preliminary screening, compared with F1, MCF-7 cells” value was “strongest anticancer activity”. Moreover, the “anticancer activity in the preliminary screening, compared with F1, K562 cells” value in data set [4] is recorded as “strongest anticancer activity”. Also, the “LDH leakage (cell membrane destruction)” value in data set [1] is recorded as “stronger than that of F1”. For the same compound, the “peptide degraded after incubation in 10% serum for 1 h” value in data set [5] is on record as “hardly degraded”.

The values above are taken from paper PMC10633881 (ACS Omega, 2023).
